Test results reported in ChEMBL document CHEMBL1145814, “Antiretroviral activity of semisynthetic derivatives of glycopeptide antibiotics” (J Med Chem, 2003).
Converted amounts (≈) assume the structure as drawn. “And” between values parts separate entries of the source, which are not always exact repeats. Equal values may be shown once.

Assays:
Mus musculus [1] = species: Mus musculus; assay: Minimal inhibitory concentration required to cause a microscopic detectable alteration of C3H/3T3 embryo murine fibroblast cell morphology; assay type: functional
Outline: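 Uninfected C3H/3T3 murine embryo fibroblast cultures were exposed to test compound and checked microscopically for changes in cell morphology. The MIC is the concentration causing a microscopically detectable alteration of morphology.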

CCRF-CEM = assay: Inhibitory concentration against proliferation of human T-lymphocytic (CEM) cells; assay type: functional, cell-based
Outline: (§1)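 (5–7.5) × 10^4 cells per well were incubated with test compound at 37 °C in a humidified CO2 atmosphere. L1210 murine leukemia cells grew for 48 h, and CEM and Molt4/clone 8 human lymphocytes grew for 72 h. Cells were then counted with a Coulter counter. IC50 is the concentration inhibiting proliferation by 50%.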

[2] = test system: Human immunodeficiency virus 2; assay: Concentration required to protect human T-lymphocytic cells against the cytopathogenicity of HIV-2; assay type: functional, organism-based
[3] = test system: Human immunodeficiency virus 1; assay: Effective concentration of compound required to protect human T-lymphocytic cells against the cytopathogenicity of HIV-1; assay type: functional, organism-based
L1210 = assay: Inhibitory concentration of compound against proliferation of murine lukemia cells L1210 was determined; assay type: functional, cell-based; settings: Mus musculus; outline: as §1
MOLT-4 = assay: Inhibitory concentration of compound against proliferation of human T-lymphocytic cells MOLT-4/C8 was determined; assay type: functional, cell-based; outline: as §1
Mus musculus [4] = species: Mus musculus; assay: Effective concentration of compound required to protect C3H/3T3 embryo murine fibroblasts against the MSV induced transformation; assay type: functional, organism-based; settings: Mus musculus, C3H/3T3
Outline: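 Monolayer murine embryo fibroblast C3H/3T3 cultures were infected with Moloney murine sarcoma virus at 75 focus-forming units and cultured with test compound. Transformation was examined microscopically on day 6 postinfection. EC50 is the concentration protecting cells against MSV-induced transformation by 50%.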

| Compound | MIC (Mus musculus [1]) [µM] | IC50 (CCRF-CEM; Homo sapiens, CCRF-CEM) [µM] | IC50 (CCRF-CEM; ccrf-cem) [µM] | EC50 [2] | EC50 [3] | IC50 (L1210) [µM] | IC50 (MOLT-4) [µM] | EC50 (Mus musculus [4]) [µM] | EC50 ([2]; Human immunodeficiency virus 2) [µM] | EC50 ([3]; Human immunodeficiency virus 1) [µM] |
| --- | --- | --- | --- | --- | --- | --- | --- | --- | --- | --- |
| CCCCc1ccc(CN2CCN(Cc3c(O)cc4c(c3O)-c3cc(ccc3O)C3NC(=O)C5NC(=O)C6NC(=O)C(Cc7ccc(c(Cl)c7)Oc7cc5cc(c7O)Oc5ccc(cc5Cl)C(O)C(NC3=O)C(=O)N[C@H]4C(=O)NC)NC(=O)C(N)c3ccc(O)c(c3)Oc3cc(O)cc6c3)CC2)cc1 (stereo not given in full) | > 20 | > 500 | > 250 | 3 µM and 6.3 µM | 1.7 µM and 3.5 µM | 61 | > 500 | 3.6 |  |  |
| O=C(NC1C(=O)NC2Cc3ccc(c(Cl)c3)Oc3cc4cc(c3O)Oc3ccc(cc3Cl)C(O)C3NC(=O)C(NC(=O)C4NC(=O)C(NC2=O)c2cc(O)cc(c2)Oc2cc1ccc2O)c1ccc(O)c(c1)-c1c(O)cc(O)cc1[C@H](C(=O)O)NC3=O)OC12CC3CC(CC(C3)C1)C2 (stereo not given in full) | > 20 | 104 |  |  |  | 22 | 25 | 9.8 | 6 | 13 |
| CCCCCCCCCCNC(=O)[C@H]1NC(=O)[C@H]2NC(=O)[C@H](NC(=O)[C@@H]3NC(=O)[C@H](CC(N)=O)NC(=O)[C@H](NC(=O)[C@@H](CC(C)C)NC)[C@H](O)c4ccc(c(Cl)c4)Oc4cc3cc(c4O[C@@H]3O[C@H](CO)[C@@H](O)[C@H](O)[C@H]3O[C@H]3C[C@](C)(N)C(O)[C@H](C)O3)Oc3ccc(cc3Cl)[C@H]2O)c2ccc(O)c(c2)-c2c(O)cc(O)cc21 (stereo not given in full) | 20 (≈ 31.8 µg/mL) | 30 |  |  |  | 30 | > 10 | > 4 | > 10 | > 10 |
| CN[C@@H](CC(C)C)C(=O)NC1C(=O)N[C@@H](CC(N)=O)C(=O)NC2C(=O)NC3C(=O)NC(C(=O)N[C@@H](C(=O)O)c4cc(O)cc(O)c4-c4cc3ccc4O)C(O)c3ccc(cc3)Oc3cc2cc(c3O)Oc2ccc(cc2Cl)C1O (stereo not given in full) | > 100 | > 500 |  |  |  | > 500 | > 500 | > 100 | > 250 | 50 |
| CNC1C(=O)NC2Cc3ccc(cc3)Oc3cc4cc(c3O)Oc3ccc(cc3Cl)C(O)C3NC(=O)C(NC(=O)C4NC(=O)C(NC2=O)c2cc(cc(O)c2Cl)Oc2cc1ccc2O)c1ccc(O)c(c1)-c1c(O)cc(O)cc1[C@H](C(=O)O)NC3=O (stereo not given in full) | > 100 | > 500 |  |  |  | > 500 | > 500 | 82 | > 50 | 40 |
| CN(Cc1ccc(Cl)cc1)Cc1c(O)cc2c(c1O)-c1cc(ccc1O)C1NC(=O)C3NC(=O)C4NC(=O)C(Cc5ccc(c(Cl)c5)Oc5cc3cc(c5O)Oc3ccc(cc3Cl)C(O)C(NC1=O)C(=O)N[C@H]2C(=O)O)NC(=O)C(N)c1ccc(O)c(c1)Oc1cc(O)cc4c1 (stereo not given in full) | > 100 | > 100 |  |  |  | > 100 | > 100 | 11 | 20 | 17 |
| CN[C@H](CC(C)C)C(=O)N[C@H]1C(=O)N[C@@H](CC(N)=O)C(=O)N[C@H]2C(=O)N[C@H]3C(=O)N[C@H](C(=O)N[C@H](C(=O)NCc4ccc(-c5ccc(Cl)cc5)cc4)c4cc(O)cc(O)c4-c4cc3ccc4O)[C@H](O[C@H]3C[C@](C)(N)[C@@H](O)[C@H](C)O3)c3ccc(cc3)Oc3cc2cc(c3O[C@@H]2O[C@H](CO)[C@@H](O)[C@H](O)[C@H]2O[C@H]2C[C@](C)(N)[C@@H](O)[C@H](C)O2)Oc2ccc(cc2Cl)[C@H]1O | 4 (≈ 7.03 µg/mL) | 8.6 |  |  |  | 15 | 7.7 | > 0.8 | > 10 | > 10 |
| CN(C)CCCNC(=O)[C@@H]1NC(=O)C2NC(=O)C(NC(=O)C3NC(=O)C4NC(=O)C(Cc5ccc(c(Cl)c5)Oc5cc3cc(c5O)Oc3ccc(cc3Cl)C2O)NC(=O)C(N)c2ccc(O)c(c2)Oc2cc(O)cc4c2)c2ccc(O)c(c2)-c2c1cc(O)c(CNC1C3CC4CC(C3)CC1C4)c2O (stereo not given in full) | 20 (≈ 28.9 µg/mL) | > 500 | > 250 | 8 µM and 22 µM | 4 µM | > 500 | > 500 | 12 |  | 2.5 |
| CNC(=O)[C@@H]1NC(=O)C2NC(=O)C(NC(=O)C3NC(=O)C(CC(N)=O)NC(=O)C(NC(=O)C(CC(C)C)NC)C(O)c4ccc(c(Cl)c4)Oc4cc3cc(c4O)Oc3ccc(cc3)C2O)c2ccc(O)c(c2)-c2c1cc(O)c(CN1CCN(Cc3ccc(-c4ccccc4)cc3)CC1)c2O (stereo not given in full) | > 100 | > 100 |  |  |  | > 100 | > 100 | 12 | 5.5 | 4 |
| CNC(=O)[C@@H]1NC(=O)C2NC(=O)C(NC(=O)C3NC(=O)C(CC(N)=O)NC(=O)C(N)C(O)c4ccc(c(Cl)c4)Oc4cc3cc(c4O)Oc3ccc(cc3)C2O)c2ccc(O)c(c2)-c2c1cc(O)c(CNC1C3CC4CC(C3)CC1C4)c2O (stereo not given in full) | > 100 | > 250 |  |  |  | > 250 | > 250 | 14 | 20 | 13 |
| NC1C(=O)NC2Cc3ccc(c(Cl)c3)Oc3cc4cc(c3O)Oc3ccc(cc3Cl)C(O)C3NC(=O)C(NC(=O)C4NC(=O)C(NC2=O)c2cc(O)cc(c2)Oc2cc1ccc2O)c1ccc(O)c(c1)-c1c(O)cc(O)cc1[C@H](C(=O)O)NC3=O (stereo not given in full) | > 100 | > 500 |  |  |  | > 500 | > 500 | 25 | 20 | 17 |
| CCCCc1ccc(CNC2C(Oc3c4cc5cc3Oc3ccc(cc3Cl)C(O)C3NC(=O)C(NC(=O)C5NC(=O)C5NC(=O)C(Cc6ccc(cc6)O4)NC(=O)C(NC)c4ccc(O)c(c4)Oc4cc(O)c(Cl)c5c4)c4ccc(O)c(c4)-c4c(O)cc(O)cc4[C@H](C(=O)NCCCN(C)C)NC3=O)OC(C(=O)NCCCN(C)C)C(O)C2O)cc1 (stereo not given in full) | > 100 | > 250 |  |  |  | 36 | 66 | > 20 | > 50 | 12 |
| CNC(=O)[C@@H]1NC(=O)C2NC(=O)C(NC(=O)C3NC(=O)C4NC(=O)C(Cc5ccc(c(Cl)c5)Oc5cc3cc(c5O)Oc3ccc(cc3Cl)C2O)NC(=O)C(N)c2ccc(O)c(c2)Oc2cc(O)cc4c2)c2ccc(O)c(c2)-c2c(O)cc(O)cc21 (stereo not given in full) | > 100 | > 500 |  |  |  | > 500 | > 500 | > 20 | 17 | 15 |
| NCCCCCCCCCCNC(=O)[C@@H]1NC(=O)C2NC(=O)C(NC(=O)C3NC(=O)C4NC(=O)C(Cc5ccc(c(Cl)c5)Oc5cc3cc(c5O)Oc3ccc(cc3Cl)C2O)NC(=O)C(N)c2ccc(O)c(c2)Oc2cc(O)cc4c2)c2ccc(O)c(c2)-c2c(O)cc(O)cc21 (stereo not given in full) | 20 (≈ 27.1 µg/mL) | 402 |  |  |  | 500 | 225 | > 4 | 12 | 6.5 |
| COC(=O)[C@@H]1NC(=O)C2NC(=O)C(NC(=O)C(N)c3cc(Oc4ccc(CC(NC(=O)OCc5ccccc5)C(=O)O)cc4Cl)c(O)c(c3)Oc3ccc(cc3Cl)C2O)c2ccc(O)c(c2)-c2c1cc(O)c(CNC1C3CC4CC(C3)CC1C4)c2O (stereo not given in full) | > 100 | > 250 |  |  |  | 181 | > 250 | 39 | 37 | 17 |
| CCCCc1ccc(CNCc2c(O)cc3c(c2O)-c2cc(ccc2O)C2NC(=O)C4NC(=O)C5NC(=O)C(Cc6ccc(c(Cl)c6)Oc6cc4cc(c6O)Oc4ccc(cc4Cl)C(O)C(NC2=O)C(=O)N[C@H]3C(=O)NC)NC(=O)C(NC(=O)OC(C)(C)C)c2ccc(O)c(c2)Oc2cc(O)cc5c2)cc1 (stereo not given in full) | 20 (≈ 29.7 µg/mL) | > 100 |  |  |  | 70 | > 100 | > 4 | 12 | 6 |
